We go through six compounds from ChEMBL document CHEMBL1124622, “Synthesis and antiviral activity of 3'-C-cyano-3'-deoxynucleosides” (J Med Chem, 1989).

In brackets after ≈: the same amount, converted by molar mass.

Data set [1] concerns Moloney murine sarcoma virus. Briefly: In vitro effective dose against Moloney murine sarcoma virus induced transformation of C3H embryo fibroblast cells. Type of data set: functional. The conditions noted are these: read-out: ED50 (the source's name). The essentials: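 C3H mouse embryo cells are seeded at 20 000 cells/mL per well and grown 24 h. They are infected with 80 foci-forming units of Moloney MSV for 90 min, then given fresh medium with varying compound concentrations. Transformation is examined microscopically after 6-7 days. ED50 is the dose giving a 50% reduction in transformation.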

Data set [2] is described as follows: In vitro minimum cytotoxic concentration in C3H embryo fibroblast cells. Type of data set: functional. The conditions noted are these: Mus musculus. The method, boiled down: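 Minimal cytotoxic concentration in C3H mouse embryo cells, run in the same 48-well setup as the MSV transformation assay: the concentration producing microscopically visible alteration of cell morphology.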

Data set [3] can be described thus: Minimum cytotoxic concentration in HeLa cell cultures. It counts as cell-based. The conditions noted are these: human, HeLa cells.
Data set [4] relates to HeLa. Briefly: Minimum inhibitory concentration against Vesicular stomatitis virus in HeLa cell cultures. It counts as functional. The conditions noted are these: Homo sapiens. The method, boiled down: (§1)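 Confluent HeLa, Vero or primary rabbit kidney cell cultures in microtiter trays are inoculated with 100 CCID50 of virus. After 1 h adsorption, residual virus is removed and cells are incubated with varying compound concentrations. Cytopathogenicity is recorded once it is complete in untreated virus-infected controls. MIC is the concentration inhibiting virus-induced cytopathogenicity.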

In data set [5] the test system is HeLa. Briefly: Minimum inhibitory concentration against polio virus 1 in HeLa cell cultures. It counts as functional. The conditions noted are these: Homo sapiens. The method, boiled down:
as §1

The species entered for a further data set is Homo sapiens. Briefly: Cytotoxic dose against uninfected human MT-4 cell. The conditions noted are these: MT4, read-out: CD50 (the source's name). It counts as functional. The essentials:
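Cytotoxicity counterpart of the HIV assay: uninfected human MT-4 lymphocytes exposed to the compounds. CD50 is the dose that reduces viability of these uninfected cells by 50%.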

Data set [6] relates to Human immunodeficiency virus 1. Briefly: Effective dose against HIV-1 induced cytopathogenicity in human MT-4 cell. Type of data set: functional. The conditions noted are these: Human immunodeficiency virus 1, MT4; read-out: ED50 (the source's name). The essentials:
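HIV (HTLV-III_B) is taken from the culture supernatant of a persistently infected HUT-78 line. Human MT-4 lymphocytes are infected and the assay scores inhibition of virus-induced cytopathogenicity. ED50 is the dose giving 50% protection of MT-4 cells against the viral cytopathic effect.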

A short description of data set [7]: Minimum cytotoxic concentration in primary rabbit kidney cell cultures. It counts as cell-based, Oryctolagus cuniculus. The conditions noted are these: primary rabbit kidney cells.
The subject of another data set is Coxsackievirus B4. Briefly: Minimum inhibitory concentration against Coxsackie virus B4 in Vero cell cultures. It counts as functional. The conditions noted are these: Enterovirus B. The essentials: as §1
A further data set has as its system Semliki Forest virus. Briefly: Minimum inhibitory concentration against forest virus in Vero cell cultures. Type of data set: functional. The method, boiled down:
as §1

A further data set relates to Sindbis virus. Briefly: Minimum inhibitory concentration against Sindbis virus in Vero cell cultures. Type of data set: functional. The essentials:
as §1

For another data set, the system named is Human respirovirus 3. Briefly: Minimum inhibitory concentration against parainfluenza 3 virus in Vero cell cultures. It counts as functional. The essentials:
as §1

In data set [8] the test system is Mammalian orthoreovirus 1. Briefly: Minimum inhibitory concentration against reovirus in Vero cell cultures. It counts as functional. The method, boiled down:
as §1

Another data set deals with Vaccinia virus. Briefly: Minimum inhibitory concentration against Vaccinia virus in primary rabbit kidney cell cultures. Type of data set: functional. The conditions noted are these: Orthopoxvirus vaccinia. The method, boiled down: as §1
The subject of data set [9] is Vesicular stomatitis virus. Briefly: Minimum inhibitory concentration against Vesicular stomatitis virus in primary rabbit kidney cell cultures. It counts as functional. The method, boiled down: as §1
Data set [10] concerns HeLa. Briefly: Minimum inhibitory concentration against Coxsackie virus B4 in HeLa cell cultures. The conditions noted are these: Homo sapiens. It counts as functional. The method, boiled down:
as §1

Data set [11] can be described thus: Minimum cytotoxic concentration in Vero cell cultures. Type of data set: cell-based. The conditions noted are these: chlorocebus sabaeus, Vero cells.

In the case of `N#C[C@@H]1[C@@H](O)[C@H](n2ccc(=O)[nH]c2=O)O[C@@H]1CO`, the EC50 in [1] is 260 µg/mL (≈ 1030 µM); in data set [6] it was more than 400 µM. Moreover, the MCC in [2] is 400 µg/mL; in data set [3], more than 400 µg/mL; in data set [7] it was more than 200 µg/mL; in data set [11], 400 µg/mL. The MIC in the data set on HeLa [4], against HeLa [5], in the data set on Coxsackievirus B4, against Semliki Forest virus, with Sindbis virus and against Human respirovirus 3 was more than 200 µg/mL in each case. In addition, the MIC in data set [8] is more than 200 µg/mL; in the data set with Vaccinia virus it was 4 µg/mL (≈ 15.8 µM); in data set [9], more than 200 µg/mL; against HeLa [10], more than 200 µg/mL. For the same compound, in the data set listed under Homo sapiens, the CC50 was more than 400 µM.
For `CC(C)(C)[Si](C)(C)OCC1OC(n2ccc(N)nc2=O)C(O[Si](C)(C)C(C)(C)C)C1C#N` (stereo not drawn), the EC50 in data set [1] is more than 1.6 µg/mL; in [6], more than 3.2 µM. Further, the MCC in [2] is 8 µg/mL; in data set [3], more than 4 µg/mL; in data set [7], more than 10 µg/mL; in data set [11], 10 µg/mL. Further, the MIC in the data set on HeLa [4] was more than 1 µg/mL; in the data set with HeLa [5] it was more than 1 µg/mL; in the data set on Coxsackievirus B4, more than 4 µg/mL; with Semliki Forest virus, more than 4 µg/mL; in the data set with Sindbis virus, more than 4 µg/mL; in the data set with Human respirovirus 3, more than 4 µg/mL. Also, the MIC was more than 4 µg/mL in [8], more than 4 µg/mL in the data set on Vaccinia virus, more than 4 µg/mL in [9] and more than 1 µg/mL with HeLa [10]. Moreover, the CC50 in the data set listed under Homo sapiens came out at 6.1 µM.
For the compound `Cc1cn(C2CC(C#N)C(CO[Si](C)(C)C(C)(C)C)O2)c(=O)[nH]c1=O` (stereo not drawn), the EC50 was more than 16 µg/mL in data set [1] and more than 16 µM in [6]. Moreover, the MCC in data set [2] is 80 µg/mL; in data set [3] it was 100 µg/mL; in data set [7], more than 100 µg/mL; in data set [11], more than 100 µg/mL. In addition, the MIC against HeLa [4] was more than 40 µg/mL; in the data set with HeLa [5], more than 40 µg/mL; against Coxsackievirus B4, more than 100 µg/mL; with Semliki Forest virus, more than 100 µg/mL; with Sindbis virus, more than 100 µg/mL; in the data set on Human respirovirus 3, more than 100 µg/mL. Moreover, the MIC is 20 µg/mL (≈ 54.7 µM) in [8], more than 40 µg/mL against Vaccinia virus, more than 40 µg/mL in data set [9] and more than 40 µg/mL with HeLa [10]. For the same compound, the CC50 in the data set listed under Homo sapiens was 31 µM.
As to `Cc1cn(C2OC(CO)C(C#N)C2O)c(=O)[nH]c1=O` (stereo not drawn), the values for the EC50 in data set [1] and in data set [6] were more than 250 µg/mL and more than 250 µM, respectively. In addition, the MCC was more than 250 µg/mL in data set [2], more than 400 µg/mL in data set [3], 400 µg/mL in data set [7] and more than 200 µg/mL in data set [11]. The MIC was more than 200 µg/mL against HeLa [4]; more than 200 µg/mL in the data set with HeLa [5]; more than 100 µg/mL against Coxsackievirus B4; 300 µg/mL (≈ 1120 µM) in the data set with Semliki Forest virus; 150 µg/mL (≈ 561 µM) with Sindbis virus; more than 100 µg/mL in the data set on Human respirovirus 3. Moreover, the MIC was more than 200 µg/mL in data set [8], 150 µg/mL (≈ 561 µM) with Vaccinia virus, more than 200 µg/mL in data set [9] and more than 200 µg/mL in the data set on HeLa [10]. Also, in the data set listed under Homo sapiens, the CC50 was 232 µM.
Turning to `CC(=O)Nc1ccn(C2OC(CO[Si](C)(C)C(C)(C)C)C(C#N)C2O[Si](C)(C)C(C)(C)C)c(=O)n1` (stereo not drawn), the EC50 in data set [1] was 2.2 µg/mL (≈ 4.21 µM); in data set [6] it was more than 3.2 µM. Moreover, the MCC is more than 3.2 µg/mL in [2], more than 4 µg/mL in [3], more than 4 µg/mL in data set [7] and more than 4 µg/mL in [11]. The MIC in the data set with HeLa [4] was more than 1 µg/mL; against HeLa [5], more than 4 µg/mL; in the data set on Coxsackievirus B4 it was more than 4 µg/mL; in the data set on Semliki Forest virus, more than 4 µg/mL; in the data set with Sindbis virus, more than 4 µg/mL; against Human respirovirus 3, more than 4 µg/mL. For the same compound, the MIC in data set [8] was more than 4 µg/mL; in the data set on Vaccinia virus, more than 1 µg/mL; in [9], more than 1 µg/mL; with HeLa [10], 2 µg/mL (≈ 3.83 µM). Also, the CC50 in the data set filed under Homo sapiens stood at 4.8 µM.
`Nc1nccc2c1ncn2[C@@H]1C[C@H](CO)[C@@H](O)[C@H]1O` [3-DEAZAARISTEROMYCIN A]: the MCC was more than 400 µg/mL in data set [3], more than 400 µg/mL in data set [7] and 400 µg/mL in [11]. For the same compound, the MIC is 1 µg/mL (≈ 3.78 µM) in the data set on HeLa [4]; more than 400 µg/mL against HeLa [5]; 100 µg/mL (≈ 378 µM) against Coxsackievirus B4; more than 400 µg/mL against Semliki Forest virus; 300 µg/mL (≈ 1140 µM) against Sindbis virus; 4 µg/mL (≈ 15.1 µM) against Human respirovirus 3. Further, the MIC was 7 µg/mL (≈ 26.5 µM) in [8], 2 µg/mL (≈ 7.57 µM) in the data set on Vaccinia virus, 0.7 µg/mL (≈ 2.65 µM) in data set [9] and more than 400 µg/mL against HeLa [10].
